Source: paper PMC2897717 (Journal of cerebral blood flow and metabolism : official …, 2009)

What was measured:
dopamine D2/D3 receptors = test: Multiple-injection; format: in vivo, rhesus monkey (Macaca mulatta)
Multiple-injection = format: in vivo, rhesus monkey (Macaca mulatta)
In short: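 Three labeled/unlabeled radioligand injections were given i.v. in 0.9% NaCl within a session under 3 hours, with no decay correction. The model used K1, k2, fNDkon, koff and Bmax shared across injections, with molar arterial parent plasma as input and a blood-volume term. Levenberg–Marquardt fitting was run per ROI and across regions. Cerebellum was fitted as 1CM [K1,k2] or 2CM [K1,k2,Bmax] with fNDkon and koff fixed from other regions.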

[1] = baboon, MI experiments; ref Delforge et al, 1999; cited from earlier work
[2] = averaged across all brain regions

K1, mean (Multiple-injection; [2]) [mL/cm^3/min] | k2, tissue-to-plasma efflux constant, mean (Multiple-injection; [2]) [min⁻¹] | ND distribution volume (VND = K1/k2) (Multiple-injection; from mean K1 and k2) [mL/cm^3] | Structure (SMILES) | Estimated maximum receptor occupancy, injection 1 (dopamine D2/D3 receptors; experiment M1a, m1 2.0 nmol) [%] | Estimated maximum receptor occupancy, injection 2 (dopamine D2/D3 receptors; experiment M1a, m2 13.1 nmol) [%] | Estimated maximum receptor occupancy, injection 3 (dopamine D2/D3 receptors; experiment M1a, m3 100 nmol) [%] | Estimated maximum receptor occupancy, injection 1 (dopamine D2/D3 receptors; experiment M2a, m1 0.7 nmol) [%] | Estimated maximum receptor occupancy, injection 2 (dopamine D2/D3 receptors; experiment M2a, m2 10.6 nmol) [%] | VND [1] [mL/cm^3]
0.48 ± 0.15 | 0.54 ± 0.10 | 0.9 | C=CCN1CCC[C@H]1CNC(=O)c1cc(CCCF)cc(OC)c1OC [^18F-fallypride, (S)-N-[(1-allyl-2-pyrrolidinyl)methyl]-5 (3-[18F]fluoropropyl) 2,3-dimethoxybenzamide] | 13 | 64 | 98 | 12 | 77 | 
 |  |  | CCN1CCCC1CNC(=O)c1cc([76Br])cc(OC)c1OC (stereo not drawn) [^76Br-FLB457] |  |  |  |  |  | 0.35
